Source: ChEMBL document CHEMBL1135512 (J Med Chem, 2002)

What was measured:
[1] = Partition coefficient (logD7.0); assay type: physicochemical; details: octanol/water
[2] = Partition coefficient (logP); assay type: physicochemical; details: octanol/water
[3] = Cytotoxicity against Chinese hamster ovary cells; assay type: cell-based, Cricetulus griseus
Summary of the method: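 Cells were then exposed to graded drug concentrations for 48 h at 37 °C, 5% CO2. MTT (1 mg/mL in PBS) was added for 3 h, and formazan was dissolved in DMSO and read at 570/630 nm. IC50 came from nonlinear regression versus drug-free wells.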

[4] = In vitro hemolytic concentration on uninfected erythrocytes.; assay type: functional, Homo sapiens
Summary of the method: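 Washed A+ human erythrocytes were held at 1.5% hematocrit in RPMI 1640 with 10% human serum, 25 mM HEPES and 25 mM NaHCO3. Drug (2 mM to 1 μM final, triplicate) was added for 42 h at 37 °C under 10% O2/6% CO2. Released hemoglobin in supernatant was measured with TMB/H2O2 at 455 nm. HC50 is relative to 5% saponin lysis, by nonlinear regression.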

Plasmodium falciparum [5] = test: In vitro inhibitory activity against multidrug-resistant Plasmodium falciparum W2 Indochina; assay type: functional, organism-based
Summary of the method: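 Clone W2 (Indochina), sorbitol-synchronized, was grown in RPMI 1640 with 10% human serum, 25 mM HEPES and 25 mM NaHCO3, at final parasitemia 0.5% and hematocrit 1.5%. The drug was present for 48 h at 37 °C under 10% O2/6% CO2/84% N2. Growth was read as 3H-hypoxanthine uptake (1 μCi/well). IC50 came from nonlinear regression of log-dose/response as the geometric mean with 95% CI.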

Plasmodium falciparum [6] = test: Accumulation coefficient of chloroquine at 1 uM-10 uM of DEEA against Plasmodium falciparum W2; assay type: functional
Summary of the method: (§1)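 W2 infected erythrocytes were suspended in RPMI 1640 with 25 mM HEPES and 25 mM NaHCO3 (2% parasitemia, 2% hematocrit). They were mixed over silicone oil with buffer holding [3H]CQ (26 Ci/mmol) plus DEEA at 1 or 10 μM. Incubation was 1 h at 37 °C under 10% O2/6% CO2/84% N2, followed by 1 min centrifugation. Ratio = parasite [3H]CQ (infected minus uninfected cells) / same-volume buffer.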

Plasmodium falciparum [7] = test: Concentration required to reduce chloroquine IC50 by 50%; assay type: functional, organism-based
Summary of the method: (§2)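 Synergy isotopic microtest on sorbitol-synchronized W2 (Indochina) and 3D7 in RPMI 1640 with 10% human serum, HEPES/NaHCO3, parasitemia 0.5%, hematocrit 1.5%. CQ was combined with subinhibitory fixed DEEA concentrations, and 3H-hypoxanthine was added for 48 h at 37 °C under 10% O2/6% CO2/84% N2. Reversal IC50 is the DEEA concentration halving CQ IC50, found by nonlinear regression of log-dose/IC50.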

Plasmodium falciparum [8] = test: Percent reversal against Plasmodium falciparum W2 at 1 uM DEEA; assay type: functional
[9] = Dissociation constant (pKa); assay type: physicochemical
Plasmodium falciparum [10] = test: Accumulation coefficient of chloroquine at 1 uM-10 uM of DEEA against Plasmodium falciparum W2; Range is from 14-56; assay type: functional; summary of the method: as §1
Plasmodium falciparum [11] = test: Accumulation coefficient of chloroquine at 1 uM-10 uM of DEEA against Plasmodium falciparum W2; Range is from 50-66; assay type: functional; summary of the method: as §1
Plasmodium falciparum [12] = test: Accumulation coefficient of chloroquine at 1 uM-10 uM of DEEA against Plasmodium falciparum W2;Range is from 16-25; assay type: functional; summary of the method: as §1
Plasmodium falciparum [13] = test: Accumulation coefficient of chloroquine at 1 uM-10 uM of DEEA against Plasmodium falciparum W2; Range is from 23-30; assay type: functional
Plasmodium falciparum [14] = test: Concentration required to reduce chloroquine IC50 by 50%; Antagonist; assay type: functional, organism-based; summary of the method: as §2
Plasmodium falciparum [15] = test: Accumulation coefficient of chloroquine at 1 uM-10 uM of DEEA against Plasmodium falciparum W2; Range is from 61-242; assay type: functional; summary of the method: as §1
Plasmodium falciparum [16] = test: Accumulation coefficient of chloroquine at 1 uM-10 uM of DEEA against Plasmodium falciparum W2; Range is from 22-29; assay type: functional; summary of the method: as §1
[17] = pKa of the compound; assay type: physicochemical
Plasmodium falciparum [18] = test: Accumulation coefficient of chloroquine at 1 uM-10 uM of DEEA against Plasmodium falciparum W2; Range is from 50-159; assay type: functional; summary of the method: as §1
Plasmodium falciparum [19] = test: Accumulation coefficient of chloroquine at 1 uM-10 uM of DEEA against Plasmodium falciparum W2;Range is from 30-23; assay type: functional; summary of the method: as §1
Plasmodium falciparum [20] = test: Percent reversal against Plasmodium falciparum W2 at 1 uM DEEA
Plasmodium falciparum [21] = test: Accumulation coefficient of chloroquine at 1 uM-10 uM of DEEA against Plasmodium falciparum W2;Range is from 30-32; assay type: functional; summary of the method: as §1
Plasmodium falciparum [22] = test: Accumulation coefficient of chloroquine at 1 uM-10 um of DEEA against Plasmodium falciparum W2;Range is from 112-298; assay type: functional; summary of the method: as §1
Plasmodium falciparum [23] = test: Accumulation coefficient of chloroquine at 1 uM-10 uMof DEEA against Plasmodium falciparum W2; assay type: functional; summary of the method: as §1
Plasmodium falciparum [24] = test: Accumulation coefficient of chloroquine at 1 uM-10 uM of DEEA against Plasmodium falciparum 3D7; assay type: functional
Plasmodium falciparum [25] = test: Accumulation coefficient of chloroquine at 1 uM-10 uM of DEEA against Plasmodium falciparum W2; Range is from 37-42; assay type: functional; summary of the method: as §1

SMILES	logD ([1]; pH 7, read-out: logD)	logP ([2]; read-out: logP)	Cytotoxicity [3] [µM]	HC50 [4] [µM]	IC50 (Plasmodium falciparum [5]; Plasmodium falciparum) [µM]	Accumulation coefficient (Plasmodium falciparum [6])	IC50 (Plasmodium falciparum [7]; Plasmodium falciparum) [µM]	Reversal (Plasmodium falciparum [8]) [%]	pKa [9]	other results
O=C(NCc1ccccc1)C1=CC2c3ccccc3C1c1ccccc12	4.41	4.41	> 2000	>2000	50	46	23	0		
CC1C2c3ccccc3C(c3ccccc32)C1C[N+](C)(C)C.[I-] (stereo not drawn)	1.32	1.32	> 2000	>2000	16	192	3.5	37		
CN(C)CC1C2c3ccccc3C(c3ccccc32)C1CO (stereo not drawn)	0.96	2.82	> 2000	>2000	36		0.6	66	8.86	Accumulation coefficient (Plasmodium falciparum [10]): 56
CNCC1CC2c3ccccc3C1c1ccccc12 (stereo not drawn)	0.63	3.66	515	1090	8	210	0.3	80	10.2	
CN(C)CC1C2c3ccccc3C(c3ccccc32)C1COC(=O)N(C)C (stereo not drawn)	1	2.99	758	1563	21		1.6	25	8.99	Accumulation coefficient (Plasmodium falciparum [11]): 66
CN(C)C=NC(=O)C1C2c3ccccc3C(c3ccccc32)C1C(=O)N=CN(C)C (stereo not drawn)	1.6	1.6	820	>2000	33		30	0		Accumulation coefficient (Plasmodium falciparum [12]): 25
COC(=O)C1C2c3ccccc3C(c3ccccc32)C1C(=O)N(C)C (stereo not drawn)	2.47	2.47	> 2000	>2000	32			0	-1.65	Accumulation coefficient (Plasmodium falciparum [13]): 30; IC50 (Plasmodium falciparum [14]): Antagonist
c1ccc2c(c1)C1c3ccccc3C2C2CNCC12 (stereo not drawn)	0	2.98	1110	>2000	10	322	0.2	80	10.2	
CN(C)CC1=CC2c3ccccc3C1c1ccccc12	2.61	3.68	1427	1630	4	53	0.5	65	8.04	
CN(C)CC1=C(CN(C)C)C2c3ccccc3C1c1ccccc12	1.26	3.34	920	>2000	2.5		0.8	55	8.66	Accumulation coefficient (Plasmodium falciparum [15]): 242
CN(C)C1CC2c3ccccc3C1c1ccccc12 (stereo not drawn)	2	3.67	> 2000	>2000	9.3	219	0.8	60	8.67	
NC(=O)C1C2c3ccccc3C(c3ccccc32)C1C(N)=O (stereo not drawn)	0.86	0.86	> 2000	>2000	44		50	0	-0.96	Accumulation coefficient (Plasmodium falciparum [16]): 29
NCC1C2c3ccccc3C(c3ccccc32)C1CN (stereo not drawn)			465	>2000	8		12.5	7		logD ([1]; pH 7): -3.27; logP [2]: 1.89; pKa [17]: 10.1; Accumulation coefficient (Plasmodium falciparum [18]): 159
CC1C2c3ccccc3C(c3ccccc32)C1CN(C)C (stereo not drawn)	2.25	4.24	711	1402	30	62	0.4	60	8.99	
CN(C)C(=O)C1=C(C(=O)N(C)C)C2c3ccccc3C1c1ccccc12	2.15	2.15	> 2000	>2000	36.5		> 50	0		Accumulation coefficient (Plasmodium falciparum [19]): 30
CC1C2c3ccccc3C(c3ccccc32)C1C(=O)Nc1cccnc1 (stereo not drawn)	3.85	3.85	93	>2000	164	10		0	4.14	
O=C(NCCCCCCCCCCNC(=O)C1=CC2c3ccccc3C1c1ccccc12)C1=CC2c3ccccc3C1c1ccccc12			> 2000	>2000	8	34		0	-1.14	logD [1]: 9.16; logP [2]: 9.16
COc1ccc(CCN(C)CCCC(C#N)(c2ccc(OC)c(OC)c2)C(C)C)cc1OC (stereo not drawn)				861	13.4	97	0.8	57	8.29	
CN(C)C(=O)C1C2c3ccccc3C(c3ccccc32)C1C(=O)N(C)C (stereo in doubt; 4)			> 2000					0		IC50 (Plasmodium falciparum [5]): 35.5 µM
CN(C)CC1C2c3ccccc3C(c3ccccc32)C1CN(C)C (stereo in doubt; 5)	0	3.41	1035	>2000	2		0.25		9.19	Reversal (Plasmodium falciparum [20]): 80%
CN(C)C(=O)C1C2c3ccccc3C(c3ccccc32)C1C(=O)N(C)C (stereo in doubt; 17)	1.7	1.7	1558	>2000			9	3	-1.34	IC50 (Plasmodium falciparum [5]): 12.4 µM; Accumulation coefficient (Plasmodium falciparum [21]): 32
CN(C)CC1C2c3ccccc3C(c3ccccc32)C1CN(C)C (stereo in doubt; 19)			> 2000					80		IC50 (Plasmodium falciparum [5]): 4 µM; IC50 (Plasmodium falciparum [7]): 0.4 µM; Accumulation coefficient (Plasmodium falciparum [22]): 298
CCN(CC)CCCC(C)Nc1ccnc2cc(Cl)ccc12 (stereo not drawn) [CHLOROQUINE]					0.9			0		Accumulation coefficient (Plasmodium falciparum [23]): 18; Accumulation coefficient (Plasmodium falciparum [24]): 191
CNC1(C)C2CCC(C2)C1(C)C (stereo not drawn) [MECAMYLAMINE]	-0.4				91.4	45	6	15	11	logP [2]: 2.13
CC(CN1c2ccccc2Sc2ccccc21)N(C)C (stereo not drawn) [PROMETHAZINE]	1.96	3.86	702	618	20		0.4	67	8.89	Accumulation coefficient (Plasmodium falciparum [25]): 42
